# Sampled rows, rich in hits. Any-hit rate of the full collection: about 1.8%.
# TNAP act hiacc: increases human TNAP activity under high phosphate acceptor concentration. purified TNAP, CDP-star luminescence, 1 M DEA, 30 min; stronger effect = higher value; 0 = EDTA background, 1 = DMSO-only activity. 200,000 tested, under 10 active. AID 1136. P05186. activation factor at 20 µM;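 active means activation factor at least 2 at 20 µM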
#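 Measured by: Luminescent substrate turnover signal | Test system: Human TNAP | Input: TNAP 1/800 final | Dosing: 20 µM single point | Schedule: 30 min, room temperature | Controls: EDTA wells as negative control, DMSO wells as positive control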
# TNAP inh no acc: inhibitors of human TNAP without phosphate acceptor; P05186; purified TNAP, CDP-star luminescence, 30 min; inhibition, % at 20 µM; 200,000 tested, 0.26% active;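 active means tissue-nonspecific alkaline phosphatase inhibition above about 50% at 20 µM in the single-dose screen, limit read from the data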;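 further: 0% = DMSO negative control and 100% = EDTA positive control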
# Ins promoter up: MIN6 insulin promoter up-regulation. 190,000 tested, 0.3% active. z-score at 5 µM. MIN6 insulin promoter-GFP reporter, high-content imaging; stronger effect = higher value;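 active means z-score above 3 at 5 µM with at least 500 cells counted in the well; inconclusive means wells under 500 cells, flagged as cytotoxic or low count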
# Autophagy mod: autophagy modulation, high-content screen | MEF GFP-LC3 puncta imaging; test concentration mostly 10 µM | calls only at 10 µM (by protocol) | 190,000 tested, 0.98% active | AID 463193;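 active means percentage of spot-positive cells more than 3 SD above its plate mean, without a fluorescence outlier flag or 80% toxicity; inconclusive means no clear call, values can overlap the other calls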;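 further: spot-positive cell cutoff set from DMSO-treated cells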
# TNAP inh hi DEA: inhibitors of human TNAP at high phosphate acceptor concentration. P05186. purified TNAP, CDP-star luminescence, 1 M DEA. inhibition, % at 20 µM. 200,000 tested, 0.03% active;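 active means over 50% inhibition of tissue-nonspecific alkaline phosphatase at 20 µM in the single-dose screen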;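 further: plate controls were DMSO wells for no effect and EDTA-quenched wells as full inhibition for full effect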
# NCF1 inh: p47phox (human) inhibition. inhibition, % at 24.7 µM. p47phox/p22phox peptide binding, fluorescence polarization, 2 h. P14598. 220,000 tested, 0.53% active;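 active means inhibition above about 30%, limit read from the data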;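 further: 0% = p47phox with labelled peptide and 100% = labelled peptide alone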
# Target sequence (P14598 whole entry, looked up): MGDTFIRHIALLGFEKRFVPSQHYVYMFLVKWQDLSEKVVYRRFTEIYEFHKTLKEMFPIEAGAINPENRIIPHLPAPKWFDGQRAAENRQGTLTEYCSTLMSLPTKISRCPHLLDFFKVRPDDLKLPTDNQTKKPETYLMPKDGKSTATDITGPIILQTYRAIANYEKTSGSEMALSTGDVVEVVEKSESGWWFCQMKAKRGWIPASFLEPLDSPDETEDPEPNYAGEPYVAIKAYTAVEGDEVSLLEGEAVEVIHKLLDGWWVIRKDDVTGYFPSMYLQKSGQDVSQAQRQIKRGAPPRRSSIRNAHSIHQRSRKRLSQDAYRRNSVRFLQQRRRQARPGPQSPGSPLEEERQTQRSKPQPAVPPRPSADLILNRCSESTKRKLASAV
# An asterisk follows results filed as active; i = inactive; ? = inconclusive; . = not tested or not shown; + = active, no number.
SMILES,TNAP act hiacc,TNAP inh no acc,Ins promoter up,Autophagy mod,TNAP inh hi DEA,NCF1 inh
Oc1ccc(Nc2nc3ccccc3nc2Nc2ccc(O)cc2)cc1,0.9,23.2,-0.35,+,6.3,66.3*
CN(CCc1ccccn1)C(=O)CCC1CCCN(C(=O)c2c3c(nn2C)CCCC3)C1 (stereo unspecified),1,-4.7,0.02,i,-0.3,-1.5
Brc1ccc2c(c1)C(c1cccs1)=NNC(c1cccnc1)=N2,1,-6.5,.,i,-1.6,-8.8
Fc1ccccc1Cc1nnc2n1N=C(c1ccc(Cl)cc1)CS2,1,-14.0,-1.05,i,-4.9,-0.7
CN(C)c1ccc(NC(=O)CN2CCC(O)(c3ccccc3)CC2)cc1,1,0.2,1.11,i,-2.7,-0.3
Brc1ccc(C2NCCS2)cc1 (stereo unspecified),1,72.3*,0.68,i,2.2,-3.4
CCOC(=O)N1CCN(c2cccc(C)c2C)CC1,1,-9.6,-0.1,i,-2.5,-8.6
CCOCCCNc1nc2c(C)cccn2c(=O)c1/C=C1\SC(=S)N(C(C)CC)C1=O (stereo unspecified),.,.,.,.,.,-40.4
CC1=NOC(=O)/C1=C/c1ccc(N(C)C)cc1,1,25.8,-0.42,i,-0.4,180.7*
Cc1cccc(OCCN2CSC(=S)N(C)C2)c1,1,3.3,-0.09,+,-0.1,-5.5
Cc1ccc2[nH]c(C(=O)O)c(NC(=O)[C@@H]3C[C@@H]3c3ccccc3)c2c1,.,.,0.11,.,.,112.9*
COc1ccccc1C(=O)NNC(=O)c1cccc(Cl)c1,1,-18.7,1.16,+,-1.9,-7.1
Cc1cccc2cc(-c3ccccc3)c(-c3ccccc3)c[n+]12,0.9,6.1,?,i,8.5,49.2*
CCCCCCc1cc2cc(-c3nnc(-c4ccccc4OC)o3)c(=O)oc2cc1O,0.9,8.0,8.91*,?,10.2,-82.1
COC(=O)C(C(=O)OC)C(C[N+](=O)[O-])c1ccc(O)c(OC)c1 (stereo unspecified),0.8,34.4,0.86,i,18.9,0.7
CCOC(=O)c1ccc(N=Nc2c(C)c(C#N)c(O)[nH]c2=O)cc1,0.7,-7.1,0.23,i,32.0,0.2
CC(=O)Nc1ccc2c(c1)nc1n2CCSC1,1,12.8,.,i,-3.9,-6.3
CCCCc1[nH]nc2c1C1(C(=O)N(CC)c3ccccc31)C(C#N)=C(N)O2 (stereo unspecified),1,-1.8,0.09,i,0.2,-30.0
COc1cc2c(O)c3c(c(-c4ccc5c(c4)OCO5)c2cc1OC)C(=O)OC3,1,0.1,-2.37,+,-3.0,1.4
CC(=O)N1C(=O)C2(C(C#N)=C(N)Oc3n[nH]c(-c4ccccn4)c32)c2ccccc21 (stereo unspecified),1,-19.3,0.17,i,-1.3,150.6*
CN(C)c1ccc(/C=C2\SC(=O)N(CCc3nnc(N)s3)C2=O)cc1,.,.,3.27*,.,.,-137.3
CCc1ccc(C2(O)CC(C(F)(F)F)=NN2C(=O)Cc2ccc([N+](=O)[O-])cc2)cc1 (stereo unspecified),1,-1.0,.,i,4.0,-3.7
O=C(CNS(=O)(=O)c1ccccc1)NNC(=O)C(Cl)Cl,1.1,91.6*,0.04,i,-5.7,5.0
CCCc1cc(=O)oc2c(C)c(OCC(=O)c3ccc(N4CCCC4)cc3)ccc12,1.1,4.4,-0.86,i,-7.6,34.1*
N#C/C(=C/c1ccc(-c2cc(C(=O)O)cc(C(=O)O)c2)o1)c1nc2ccccc2s1,0.8,19.4,3.02*,i,21.5,-45.3
SMILES,TNAP act hiacc,TNAP inh no acc,Ins promoter up,Autophagy mod,TNAP inh hi DEA,NCF1 inh
COC(=O)c1cc(-c2ccc(OC)cc2)n[nH]1,1,94.3*,0.05,i,-4.7,-313.3
CC(C)(C)n1nc2c(c1NC(=O)c1ccccc1F)CS(=O)C2 (stereo unspecified),1,-22.5,1.06,+,-4.0,-11.4
Cc1ccc(Cn2nnc3c(=O)[nH]c(C4CCN(S(=O)(=O)c5ccccc5)CC4)nc32)cc1,1.1,0.8,-0.19,i,-6.9,-2.2
CCCCCCc1cc2cc(-c3nnc(-c4cc(OC)c(OC)c(OC)c4)o3)c(=O)oc2cc1O,0.9,16.5,9.96*,?,14.2,-61.9
O=c1[nH]c(=S)[nH]c(O)c1N=Nc1ccc(-c2ccccc2)cc1[N+](=O)[O-],0.5,5.5,-0.17,i,46.9,70.0*
COc1cccc(-c2nc(NCC3CCCO3)c3ccccc3n2)c1O (stereo unspecified),1,-1.6,.,+,-0.2,-29.0
Cn1ncc2c1ncn1nc(CCc3ccccc3)nc21,1,59.4*,3.58*,i,3.1,5.5
O=C(CSc1nnc(COc2ccccc2)o1)N1CCOCC1,1.1,-5.5,0.18,i,-5.9,-9.2
NNC(=O)/C=C/c1ccc(Cl)cc1Cl,1.1,-6.7,0.43,i,-7.5,-4.6
c1ccc2c(c1)ncn2-c1ccc(-c2ccnc3ncnn23)cc1,1,-8.2,-0.39,+,-3.2,5.0
Cc1cc2nnc(SCC(=O)NCc3cccs3)n2c2ccccc12,1,-13.3,-0.63,+,-3.6,-7.2
O=c1/c(=C\c2cccn2-c2ccccc2)sc2nc3ccccc3n12,1,-5.5,1.36,+,1.5,-29.9
CN(Cc1cnccn1)C(=O)CC1C(=O)NCCN1Cc1c(F)cccc1Cl (stereo unspecified),.,.,-0.06,.,.,-6.0
S=C(NC1CCCCCC1)NC1CCCC1,1,-0.3,0.16,+,-1.4,-2.0
N#CCSc1nnc(-c2sc3ccccc3c2Cl)o1,1,-6.7,-0.06,+,0.5,-11.2
Cc1cc(Nc2ccccc2)nc(NCc2ccccc2)n1,1.1,8.3,-5.02,i,-7.1,-30.5
Cc1ccc(NC(=S)N(CCCN2CCCC2)Cc2cccn2Cc2ccc(Cl)cc2)cc1C,1.1,-10.3,0.17,i,-6.9,4.8
CC(C)c1ccc(O)c(NC(=S)NC(=O)CCc2ccccc2)c1,1,-32.1,-1.78,i,1.9,3.9
CCOc1ccc(NS(=O)(=O)c2ccc(NC(=S)NC(=O)CC(C)C)cc2)cc1,1.1,-1.0,-1.41,i,-7.2,-10.6
CCN1CCN(Cc2ccc(NC(=O)c3ccc(C)c(NC(=O)c4ccno4)c3)cc2C(F)(F)F)CC1,.,.,-0.76,.,.,-9.6
COc1cc(NC(=O)c2ccccc2F)c(OC)cc1NC(=O)CN1CCOCC1,1.1,-8.8,-0.28,i,-5.6,-3.5
O=C(O)c1cc(-c2ccccc2)nc2ccccc12,1,-6.5,.,i,2.6,3.6
CC1(C)c2ccccc2N2CC(=O)NC21/C=C/c1ccco1 (stereo unspecified),1,-12.0,3.29*,i,-2.4,-20.4
CCN1CCN(Cc2ccc(NC(=O)c3cc(NC(=O)c4cc(-c5ccc(OC)cc5)n[nH]4)cc(OC)c3)cc2C(F)(F)F)CC1,.,.,0.95,.,.,38.2*
Cc1ccc(-c2nnc(-c3ccccc3)o2)cc1,1,-8.5,-0.51,i,-3.9,-7.3
NC(=O)c1cc(N)ccc1N1CCCC1,1,-10.9,0.48,i,-1.3,140.3*
CC1=CC(C)(C)N(S(=O)(=O)c2ccc(F)cc2)c2ccccc21,1,-9.1,0.02,i,-4.0,-10.7

# Compound activity deposited in PubChem BioAssay by several laboratories.
